Test results as given in ChEMBL document CHEMBL1124558, “Differential effects of a series of hydroxamic acid derivatives on 5-lipoxygenase and cyclooxygenase from neutrophils and 12-lipoxygenase from platelets and their in vivo effects on inflammation and anaphylaxis” (J Med Chem, 1989).

Legend:
[1] = biological target: T1, Arachidonate 12-lipoxygenase (Rattus norvegicus) (UniProt Q02759); test: In vitro inhibitory activity against rat platelet 12-lipoxygenase at 100 uM
T1 sequence (whole entry): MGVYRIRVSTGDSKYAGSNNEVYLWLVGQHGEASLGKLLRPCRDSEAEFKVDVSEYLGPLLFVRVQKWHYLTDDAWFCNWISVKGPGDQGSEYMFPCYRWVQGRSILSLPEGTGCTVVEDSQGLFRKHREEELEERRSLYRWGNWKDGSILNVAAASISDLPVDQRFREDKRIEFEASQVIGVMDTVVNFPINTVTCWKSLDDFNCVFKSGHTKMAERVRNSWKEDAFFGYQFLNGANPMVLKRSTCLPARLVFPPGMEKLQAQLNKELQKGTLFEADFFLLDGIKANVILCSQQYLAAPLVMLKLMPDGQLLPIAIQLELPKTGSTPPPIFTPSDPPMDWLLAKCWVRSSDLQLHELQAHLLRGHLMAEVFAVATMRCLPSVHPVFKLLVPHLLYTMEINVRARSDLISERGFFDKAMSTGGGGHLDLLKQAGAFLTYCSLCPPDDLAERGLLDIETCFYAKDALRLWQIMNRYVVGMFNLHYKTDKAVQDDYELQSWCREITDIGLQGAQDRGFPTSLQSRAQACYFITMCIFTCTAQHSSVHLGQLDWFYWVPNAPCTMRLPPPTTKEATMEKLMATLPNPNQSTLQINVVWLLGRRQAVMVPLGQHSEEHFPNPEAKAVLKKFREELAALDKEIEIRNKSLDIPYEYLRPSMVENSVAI
Outline: (§1)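 Cell-free cytosolic 12-lipoxygenase from Sprague-Dawley rat platelets (0.4 mg/mL), preincubated 5 min at 30 °C with compound in DMSO (≤0.1% final), 25 mM Tris pH 7.4, 1 μM indomethacin, 100 μM glutathione; reaction started with 6 μM [14C]arachidonic acid and quenched with citric acid/NDGA after 3 min. 12-HETE isolated by TLC and counted by scintillation; % inhibition, duplicate.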

Mus musculus = test: In vivo inhibition of mouse ear inflammation; type: functional; parameters: concentration or dose not given beside the values
Outline: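 Compound or ethanol vehicle applied topically to one ear of male DBA/2J mice 60 min before arachidonic acid (2 mg/ear). […] Groups of 5 mice.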

[2] = biological target: T2, Polyunsaturated fatty acid 5-lipoxygenase (Rattus norvegicus, UniProt P12527); test: In vitro inhibition of rat polymorphonuclear leukocyte 5-lipoxygenase
T2 sequence (P12527 whole entry): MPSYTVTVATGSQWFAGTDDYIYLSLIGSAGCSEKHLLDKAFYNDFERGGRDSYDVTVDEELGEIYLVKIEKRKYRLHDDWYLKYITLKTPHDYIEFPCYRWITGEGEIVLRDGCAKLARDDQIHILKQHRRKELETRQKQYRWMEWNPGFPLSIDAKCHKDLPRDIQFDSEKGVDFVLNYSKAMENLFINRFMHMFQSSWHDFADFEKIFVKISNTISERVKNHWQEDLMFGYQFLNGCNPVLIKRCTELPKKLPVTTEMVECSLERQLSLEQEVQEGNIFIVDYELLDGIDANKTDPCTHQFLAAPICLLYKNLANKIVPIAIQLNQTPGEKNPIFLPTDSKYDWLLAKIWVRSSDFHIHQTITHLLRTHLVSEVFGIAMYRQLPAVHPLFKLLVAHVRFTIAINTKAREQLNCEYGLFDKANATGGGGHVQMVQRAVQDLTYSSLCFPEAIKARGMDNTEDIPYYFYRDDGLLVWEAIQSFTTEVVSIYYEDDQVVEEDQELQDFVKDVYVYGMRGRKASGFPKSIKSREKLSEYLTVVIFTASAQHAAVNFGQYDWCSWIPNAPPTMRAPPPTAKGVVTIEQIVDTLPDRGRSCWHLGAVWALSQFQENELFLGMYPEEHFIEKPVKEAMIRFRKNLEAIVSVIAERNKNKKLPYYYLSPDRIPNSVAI
Outline: (§2)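 Intact glycogen-elicited peritoneal PMNs pooled from 4–5 Sprague-Dawley rats (250 g), preincubated 5 min at 30 °C with compound in DMSO (≤0.1% final) plus 1 μM indomethacin. Challenge with [14C]arachidonic acid (4 μM) and A23187 (0.8 μM) for 3 min. Extraction, TLC, 5-HETE by scintillation counting.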

[3] = biological target: T3, Polyunsaturated fatty acid 5-lipoxygenase (Homo sapiens, UniProt P09917); test: In vitro inhibition of polymorphonuclear leukocyte derived human 5-lipoxygenase
T3 sequence (P09917 whole entry): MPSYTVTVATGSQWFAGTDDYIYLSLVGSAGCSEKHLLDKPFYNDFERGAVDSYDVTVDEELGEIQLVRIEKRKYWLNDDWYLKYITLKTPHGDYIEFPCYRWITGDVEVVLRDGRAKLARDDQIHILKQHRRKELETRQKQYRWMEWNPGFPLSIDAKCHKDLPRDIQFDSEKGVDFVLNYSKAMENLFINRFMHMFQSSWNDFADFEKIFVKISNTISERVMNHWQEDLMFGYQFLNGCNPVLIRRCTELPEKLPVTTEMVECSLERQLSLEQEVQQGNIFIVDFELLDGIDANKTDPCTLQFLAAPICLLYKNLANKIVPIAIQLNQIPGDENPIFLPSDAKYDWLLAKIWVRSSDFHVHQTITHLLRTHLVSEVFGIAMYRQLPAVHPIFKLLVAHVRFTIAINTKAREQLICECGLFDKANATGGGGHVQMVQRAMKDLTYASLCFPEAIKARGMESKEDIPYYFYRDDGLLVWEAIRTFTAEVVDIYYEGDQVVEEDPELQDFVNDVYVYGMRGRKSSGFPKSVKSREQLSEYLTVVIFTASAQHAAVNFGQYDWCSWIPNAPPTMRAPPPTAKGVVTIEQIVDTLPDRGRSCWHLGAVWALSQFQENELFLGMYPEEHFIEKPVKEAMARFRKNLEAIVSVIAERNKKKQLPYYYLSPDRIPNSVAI
Outline: (§3)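 PMNs from venous blood of healthy volunteers, isolated by dextran sedimentation and Percoll gradient (>90% pure) and held in Ca/Mg PBS with 1 mg/mL glucose and 1 μM indomethacin. Challenged with calcium ionophore and [14C]arachidonic acid for 3 min. 5-HETE measured by TLC and scintillation counting; IC50 read graphically.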

[4] = biological target: T4, Cyclooxygenase (Rattus norvegicus) (UniProt P35355+Q63921); test: (§4) In vitro inhibitory activity against rat polymorphonuclear leukocyte Prostaglandin G/H synthase at 100 uM; type: functional
Outline: (§5)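 Glycogen-elicited peritoneal PMNs from Sprague-Dawley rats were homogenized at 0 °C in 0.1 M Tris-HCl pH 8.2 with 10 μM NDGA. Compound (DMSO ≤0.1%) was preincubated 5 min at 37 °C, then 8 μM [14C]arachidonic acid with 4 mM glutathione and epinephrine was added for 10 min. TxB2 and PGF2α were measured by TLC and scintillation counting.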

[5] = biological target: T5, Polyunsaturated fatty acid 5-lipoxygenase (Homo sapiens) (UniProt P09917); test: In vitro inhibitory activity against polymorphonuclear leukocyte 5-lipoxygenase in human cell at 10 uM
T5 sequence (whole entry): T3 sequence (P09917 whole entry)
Outline: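 Human PMNs from venous blood of a healthy volunteer (EDTA) were purified by dextran sedimentation, a Percoll gradient and NH4Cl red-cell lysis (>90% pure). They were held in Ca/Mg PBS with 1 mg/mL glucose and 1 μM indomethacin, then challenged with A23187 (0.8 μM) and [14C]arachidonic acid (4 μM) for 3 min. 5-HETE was measured by TLC and scintillation counting.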

[6] = tested on: 5-lipoxygenase (Cavia porcellus); test: In vitro inhibitory activity against polymorphonuclear leukocyte 5-lipoxygenase using guinea pig supernatant at 10 uM
[7] = biological target: T1, Arachidonate 12-lipoxygenase (Rattus norvegicus); test: In vitro inhibitory activity against rat platelet 12-lipoxygenase at 10 uM; outline: as §1
[8] = biological target: T4, Cyclooxygenase (Rattus norvegicus); test: In vitro inhibitory activity against rat polymorphonuclear leukocyte Prostaglandin G/H synthase at 30 uM; type: protein assay
Outline: (§6)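 Homogenate of glycogen-elicited rat peritoneal PMNs in 0.1 M Tris-HCl pH 8.2 with 10 μM NDGA, preincubated 5 min at 37 °C with compound (≤0.1% DMSO). [14C]arachidonic acid (8 μM) added with 4 mM glutathione and epinephrine; 10 min reaction. TxB2 and PGF2α separated by TLC and counted.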

[9] = biological target: T4, Cyclooxygenase (Rattus norvegicus); test: In vitro inhibitory activity against rat polymorphonuclear leukocyte Prostaglandin G/H synthase at 10 uM; type: protein assay; outline: as §6
[10] = biological target: T6, Polyunsaturated fatty acid 5-lipoxygenase (Rattus norvegicus) (UniProt P12527); test: In vitro inhibitory activity against polymorphonuclear leukocyte 5-lipoxygenase in rat cell at 10 uM; outline: as §2
T6 sequence (whole entry): T2 sequence (P12527 whole entry)

Cyclooxygenase = biological target: T7, Cyclooxygenase (Rattus norvegicus, UniProt P35355+Q63921); test: as §4; type: protein assay; outline: as §5
T7 sequence (P35355 whole entry): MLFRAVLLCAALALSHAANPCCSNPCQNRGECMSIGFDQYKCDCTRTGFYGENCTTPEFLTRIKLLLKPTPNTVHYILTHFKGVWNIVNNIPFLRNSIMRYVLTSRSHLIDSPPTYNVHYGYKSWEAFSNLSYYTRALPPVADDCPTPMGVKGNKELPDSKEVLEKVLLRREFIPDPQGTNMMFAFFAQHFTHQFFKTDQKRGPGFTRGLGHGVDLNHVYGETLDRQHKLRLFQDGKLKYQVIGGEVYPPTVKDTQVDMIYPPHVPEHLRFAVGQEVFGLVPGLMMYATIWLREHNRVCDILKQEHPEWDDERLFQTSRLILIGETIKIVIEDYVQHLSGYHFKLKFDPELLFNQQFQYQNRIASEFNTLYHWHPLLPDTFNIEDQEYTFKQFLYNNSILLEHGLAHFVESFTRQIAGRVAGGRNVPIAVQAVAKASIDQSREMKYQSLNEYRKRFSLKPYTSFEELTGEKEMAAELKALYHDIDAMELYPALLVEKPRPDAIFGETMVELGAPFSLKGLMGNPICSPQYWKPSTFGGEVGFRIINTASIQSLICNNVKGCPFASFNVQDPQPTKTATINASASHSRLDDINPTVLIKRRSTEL
T7 sequence (Q63921 whole entry): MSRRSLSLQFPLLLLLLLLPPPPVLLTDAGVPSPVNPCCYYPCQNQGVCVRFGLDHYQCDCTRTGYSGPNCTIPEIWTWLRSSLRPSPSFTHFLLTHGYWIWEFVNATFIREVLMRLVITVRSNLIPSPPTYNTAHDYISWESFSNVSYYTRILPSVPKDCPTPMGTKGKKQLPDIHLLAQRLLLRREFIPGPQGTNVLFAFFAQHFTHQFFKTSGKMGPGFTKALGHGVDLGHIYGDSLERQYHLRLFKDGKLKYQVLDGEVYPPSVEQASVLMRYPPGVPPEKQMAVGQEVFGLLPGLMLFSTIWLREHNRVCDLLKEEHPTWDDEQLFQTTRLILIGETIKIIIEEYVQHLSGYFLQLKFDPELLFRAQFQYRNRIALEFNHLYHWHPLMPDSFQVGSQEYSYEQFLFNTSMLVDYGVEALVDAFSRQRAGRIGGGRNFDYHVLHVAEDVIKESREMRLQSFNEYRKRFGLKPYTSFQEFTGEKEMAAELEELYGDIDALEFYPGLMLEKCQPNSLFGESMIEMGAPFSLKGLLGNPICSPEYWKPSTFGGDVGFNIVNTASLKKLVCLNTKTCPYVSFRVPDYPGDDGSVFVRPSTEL

Cavia porcellus = test: In vivo inhibitory activity against guinea pig systemic anaphylaxis when administered a compound dose (200 mg/kg) perorally; type: functional; conditions: po
Outline: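 Male Hartley guinea pigs sensitised ip with ovalbumin (2.7 mg/kg) plus LPS adjuvant, then challenged 2 weeks later with 1% ovalbumin aerosol for 30 s. Pretreated with pyrilamine, indomethacin and propranolol 20 min before challenge. Compound given in PEG 400 1 h before challenge.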

[11] = biological target: T6, Polyunsaturated fatty acid 5-lipoxygenase (Rattus norvegicus); test: In vitro inhibitory activity against polymorphonuclear leukocyte 5-lipoxygenase in rat cell at 3 uM; outline: as §2
[12] = biological target: T5, Polyunsaturated fatty acid 5-lipoxygenase (Homo sapiens); test: In vitro inhibitory activity against polymorphonuclear leukocyte 5-lipoxygenase in human cell at 1 uM; outline: as §3

O=C(Cc1ccc(OCc2ccccc2)cc1)N(O)Cc1ccccc1
inhibition [1]: 47% | Inhibition (Mus musculus): 37% | IC50 [2]: 0.1 µM | IC50 [3]: 0.12 µM | inhibition [4]: 32%

O=C(Cc1ccc(OCc2ccccc2)cc1)N(Cc1ccccc1)OCc1ccccc1
inhibition [5]: 22% | inhibition [6]: < 10% | inhibition [7]: < 10% | inhibition [8]: 24%

CC(c1ccccc1)N(O)C(=O)Cc1ccc(OCc2ccccc2)cc1 (configuration not stated)
Inhibition (Mus musculus): 47% | inhibition [9]: 38%

O=C(O)CCCCN(O)C(=O)Cc1ccc(OCc2ccccc2)cc1
inhibition [10]: 21% | Inhibition (Cyclooxygenase): 50%

O=C(CCCc1ccccc1)NO [PHENYLBUTYRYLHYDROXAMIC ACID]
inhibition in vivo at 200 mg/kg (Cavia porcellus): 11% | Inhibition (Mus musculus): 28% | inhibition [11]: 11% | inhibition [12]: -8%
